Shown is part of a subset that was picked to be rich in hits.
PKD1 inh = inhibitors of human PKD1 kinase | Q15139 | PKD1 kinase fluorescence polarization assay | inhibition, % (concentration not given with the values) | actives 0.056% (n = 200,000) | AID 797
Lmaj promast = Leishmania major promastigote growth inhibition | Leishmania major promastigotes, resazurin fluorescence viability | actives 9% (n = 200,000) | AID 1063 | inhibition, % at 10 µM;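 further: promastigotes grown with compound for 44 hours at 28 °C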
Avidin bead fluor = avidin bead compound fluorescence profile; Avidin beads, compound fluorescence 488/530 nm, flow cytometry; hits give high values; fluorescence (KMESF) at 10 µM; actives 0.38% (n = 220,000); in the data active means fluorescence above about 47
ABCB1 inh = blocks JC-1 efflux by human ABCB1 transporter | P08183 | CCRF-Adr cells, flow cytometry | inhibition, % at 6.6 µM | actives 0.067% (n = 190,000); in the data active means inhibition above about 40%;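 further: 0% = vehicle and 100% = reference inhibitor; higher value means more JC-1 retained so stronger ABCB1 efflux block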
Target sequence (P08183 whole entry, looked up): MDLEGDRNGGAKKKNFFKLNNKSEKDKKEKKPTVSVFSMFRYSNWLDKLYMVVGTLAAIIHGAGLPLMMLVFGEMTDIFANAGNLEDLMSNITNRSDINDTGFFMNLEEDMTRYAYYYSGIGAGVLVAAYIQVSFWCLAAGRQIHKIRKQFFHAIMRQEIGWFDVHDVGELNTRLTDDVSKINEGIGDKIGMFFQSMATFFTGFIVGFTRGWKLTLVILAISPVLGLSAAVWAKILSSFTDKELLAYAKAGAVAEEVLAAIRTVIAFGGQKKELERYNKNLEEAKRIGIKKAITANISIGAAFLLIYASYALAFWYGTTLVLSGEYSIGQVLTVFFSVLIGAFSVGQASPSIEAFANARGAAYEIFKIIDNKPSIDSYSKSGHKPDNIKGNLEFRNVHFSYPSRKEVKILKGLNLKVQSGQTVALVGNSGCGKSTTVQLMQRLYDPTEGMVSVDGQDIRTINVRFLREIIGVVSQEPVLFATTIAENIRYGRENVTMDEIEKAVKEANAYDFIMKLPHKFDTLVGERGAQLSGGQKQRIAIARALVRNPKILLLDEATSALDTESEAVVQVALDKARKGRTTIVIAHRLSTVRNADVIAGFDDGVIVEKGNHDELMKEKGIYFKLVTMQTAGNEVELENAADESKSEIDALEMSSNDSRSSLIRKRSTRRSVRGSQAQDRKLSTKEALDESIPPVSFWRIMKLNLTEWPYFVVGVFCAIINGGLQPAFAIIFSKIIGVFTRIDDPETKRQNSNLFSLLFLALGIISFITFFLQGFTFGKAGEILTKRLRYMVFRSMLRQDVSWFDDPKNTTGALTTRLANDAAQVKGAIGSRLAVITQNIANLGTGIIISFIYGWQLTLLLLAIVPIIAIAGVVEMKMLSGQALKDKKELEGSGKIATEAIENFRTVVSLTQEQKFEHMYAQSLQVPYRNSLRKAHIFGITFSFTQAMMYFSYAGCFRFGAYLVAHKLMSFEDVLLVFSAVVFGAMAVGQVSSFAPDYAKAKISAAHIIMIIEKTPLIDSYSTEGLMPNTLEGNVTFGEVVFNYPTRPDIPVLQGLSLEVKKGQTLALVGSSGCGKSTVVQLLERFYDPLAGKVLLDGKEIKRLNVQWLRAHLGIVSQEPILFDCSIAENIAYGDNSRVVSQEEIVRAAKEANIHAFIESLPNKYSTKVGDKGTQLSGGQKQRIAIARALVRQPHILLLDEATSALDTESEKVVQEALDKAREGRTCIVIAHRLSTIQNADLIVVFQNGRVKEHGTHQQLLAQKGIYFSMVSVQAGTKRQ
GSH bead fluor = GSH bead compound fluorescence profile | GSH beads flow cytometry, compound fluorescence 488/530 nm; hits give high values | fluorescence (KMESF) at 10 µM | actives 0.25% (n = 190,000) | AID 1776; in the data active means fluorescence above about 89;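 further: glutathione beads carrying GST-tagged Bcl family fusion proteins plus one bare bead set; values are compound well signal with DMSO vehicle wells as background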
ABCG2 inh = human ABCG2 inhibition, ABCB1 as counter-screen; IgMXP3 cells, JC-1 efflux, flow cytometry; inhibition, % at 6.6 µM; actives 0.1% (n = 190,000); AID 1325;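 active means inhibition above 80%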;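 further: 0% = DMSO and 100% = nicardipine control wells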
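material = IgMXP3 (ABCG2) plus far-red-tagged CCRF-Adr (ABCB1) cells | amount = 3 million cells/mL, equal mix of both lines | also added = JC-1 transporter substrate | dosing = one concentration, 6.6 µM final | schedule = 10 min at 25 °C | measured by = flow cytometric JC-1 green MFI at 530 nm | read-out basis = percent efflux inhibition, scaled nicardipine 100% to DMSO 0%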
* = called active by the depositor; x = no result given. Unless noted, no stated cut-off is given here; in the data, active means inhibition above about 50%; inactive means the rest.

SMILES	PKD1 inh	Lmaj promast	Avidin bead fluor	ABCB1 inh	GSH bead fluor	ABCG2 inh
OCCN1CCN(c2nc(NCc3ccco3)c3ccccc3n2)CC1	-7	25	5	0	17	-2
CCCOc1ccc(-c2cc(C(F)(F)F)c(C#N)c(SCC(=O)O)n2)cc1	2	-6	6	-1	12	2
COCCNC(=O)Cn1cc(C(=S)N2CCOCC2)c2ccccc21	1	-4	9	0	16	1
CCN(CC)c1nc2ccccc2c(N)c1-c1ccccc1	-3	100*	3	0	15	0
C=CCc1c(C)nc(-c2ccccc2)nc1Nc1ccccc1O	-14	62*	13	1	12	-2
COc1ccc2cc3cc(C(=O)NCCc4ccc(OC)c(OC)c4)oc3nc2c1	-7	29	36	1	11	4
CN1CCN(c2ccccc2NC(=O)c2ccc(N3CCCC3)c([N+](=O)[O-])c2)CC1	0	65*	7	20	17	24
COC(=O)c1sc(N)c(C(=O)OC)c1COC(=O)C1CC(=O)N(Cc2ccco2)C1 (configuration not stated)	-9	51*	31	0	13	2
COc1ccc(C(=O)N/N=C/c2ccc3cccc(OCc4ccccc4)c3n2)cc1	-3	65*	13	-1	22	7
Cc1cc(=S)cc(C)n1CCO	-3	2	0	0	24	5
O=C(CCSc1ccccc1Cl)Nc1cccc([N+](=O)[O-])c1	-5	5	23	6	9	55
CC1(C)NC(=O)N(CC(=O)OCC(=O)Nc2cc(S(=O)(=O)N3CCCCCC3)ccc2Cl)C1=O	4	-3	6	0	9	1
CCCCc1nc2ccccc2c(=O)n1NC(=O)c1c(O)c2ccccc2n(C)c1=O	-2	73*	10	-1	15	4
CC1CN(Cc2ccccc2)C(C)CC1O (configuration not stated)	-3	-1	10	1	24	2
Cc1cc(C)nc(NC(=NCCc2c[nH]c3ccccc23)NC(=O)Nc2ccc(Cl)c(Cl)c2)n1	-1	98*	10	0	11	-5
COc1ccc(NC(=S)N(CCN2CCOCC2)Cc2cc3cc4c(cc3[nH]c2=O)OCCO4)cc1	-3	14	10	1	14	8
CCc1cc2c(Sc3nc4ccccc4s3)ncnc2s1	-1	18	6	0	27	4
COc1ccc(/C=N/NC(=O)c2ccc(Br)cc2)cc1CN1CCOCC1	x	x	8	x	x	x
CCC(=O)NC(=S)Nc1ccc(NC(=O)c2cccc([N+](=O)[O-])c2C)cc1	-12	58*	17	x	9	18
C=CCNC(=O)O/N=C/c1csc([N+](=O)[O-])c1	x	x	3	x	x	x
CCOC(=O)C1=C(N)Oc2ccc3ccccc3c2C1c1cccnc1 (configuration not stated)	-5	98*	3	2	14	9
CC(=O)c1cccc(NC(=O)c2ccc(-c3ccccc3[N+](=O)[O-])o2)c1	12	75*	17	1	7	16
COc1cccc(/C=N/NC(=O)c2cc3c(OC)c(OC)ccc3[nH]2)c1OC	-3	73*	15	3	15	7
Clc1ccc(-n2ncc3c(NCc4cccs4)ncnc32)cc1	4	4	13	0	15	3
C(=N\NC1=Nc2cccc3cccc1c23)/c1ccccn1	2	100*	10	-1	15	-1
SMILES	PKD1 inh	Lmaj promast	Avidin bead fluor	ABCB1 inh	GSH bead fluor	ABCG2 inh
Cc1ccc(NS(=O)(=O)c2cc(C(=O)Nc3cccc(N(C)S(C)(=O)=O)c3)ccc2C)c(C)c1	2	69*	16	0	10	6
CCN(CC)C(=O)c1c2c(nc3ccccc13)-c1ccccc1CC2	-1	62*	6	1	30	1
CC(=O)c1ccc(NS(=O)(=O)c2ccc(N)cc2)cc1	2	2	15	0	12	-1
COc1cc(NC(=O)COC(=O)CNS(=O)(=O)c2ccc(F)c(F)c2F)cc(OC)c1	-3	-3	2	0	6	6
CC(C1CCN(Cc2cn(C)nc2-c2cccc(Cl)c2)CC1)N1CCOCC1 (configuration not stated)	4	69*	6	1	19	1
CC(C)CNC(=O)COC(=O)CNC(=O)c1cc(Cl)cc([N+](=O)[O-])c1	-4	-5	4	1	11	16
COCCNCCCOc1ccc(C)cc1Br	-11	28	11	0	24	0
O=C1CCCCCN1Cc1nnc(SCc2nc3ccccc3s2)n1-c1ccccn1	-1	-7	8	0	257*	1
O=C(NC(Nc1nc2ccc([N+](=O)[O-])cc2s1)(C(F)(F)F)C(F)(F)F)c1cccnc1	6	21	14	1	22	36
O=C(CN(C(=O)CCC(=O)Nc1nccs1)c1cccc(F)c1)NCC1CCCO1 (configuration not stated)	-13	-2	59*	2	37	21
C=CCN(CC=C)c1cnn(-c2nc3ccccc3[nH]2)c(=O)c1Cl	0	65*	8	1	11	5
COc1cccc(/C=C/C(=O)OCC(=O)Nc2ccc(Cl)c(S(=O)(=O)N(C)C)c2)c1OC	-3	-6	27	1	67	4
COc1ccc(C(O)C(CN2CCOCC2)c2ccccc2)cc1F (configuration not stated)	-9	86*	12	0	25	2
CCCNC(=S)N1CCC(NC(=O)Nc2ccc(C)cc2)CC1	1	-11	11	0	12	5
C#CC(CO)N(CCN(Cc1ccccc1)C(C#C)CO)Cc1ccccc1 (configuration not stated)	-6	19	13	1	33	3
c1ccc(Cn2c(CSc3nnnn3-c3ccccc3)nc3ccccc32)cc1	-1	-1	3	1	237*	3
Cc1cc2c(ncn2Cc2ccccc2)c(N)c1C	1	4	11	0	10	5
O=C1CCCN1CC(O)CS(=O)(=O)c1ccccc1 (configuration not stated)	-1	-4	4	0	23	1
COc1ccc(CCN(C(=O)C(F)(F)F)C(C(=O)NC2CCCC2)c2cccs2)cc1 (configuration not stated)	-6	62*	13	1	60	4
CC(Sc1nnc2ccccn12)C(=O)Nc1ccc2c(c1)OCO2 (configuration not stated)	-8	6	8	0	14	0
Cn1c(=O)n(Cc2ccccc2)c(=O)c2c1nc1n2CCCN1CCc1ccccc1	-3	100*	19	3	9	9
CCCC(=O)NC(c1ccccc1OC)c1ccc2cccnc2c1O (configuration not stated)	0	100*	30	1	11	1
COc1cccc(-n2c(N)c(C(=O)Nc3c(C)n(C)n(-c4ccccc4)c3=O)c3nc4ccccc4nc32)c1	x	x	4	x	x	x
